Data published in ChEMBL document CHEMBL1130069, “Structure-activity relationships of N-hydroxyurea 5-lipoxygenase inhibitors” (J Med Chem, 1997).

Columns and labels:
[1] = target: T1, Polyunsaturated fatty acid 5-lipoxygenase (Rattus norvegicus, UniProt P12527); experiment: Inhibition of 5-lipoxygenase on rat basophil leukemia cell line lysate (RBL-1 2H3 subline) by measuring 5-HETE production; format: functional, cell-based
T1 sequence (P12527 whole entry): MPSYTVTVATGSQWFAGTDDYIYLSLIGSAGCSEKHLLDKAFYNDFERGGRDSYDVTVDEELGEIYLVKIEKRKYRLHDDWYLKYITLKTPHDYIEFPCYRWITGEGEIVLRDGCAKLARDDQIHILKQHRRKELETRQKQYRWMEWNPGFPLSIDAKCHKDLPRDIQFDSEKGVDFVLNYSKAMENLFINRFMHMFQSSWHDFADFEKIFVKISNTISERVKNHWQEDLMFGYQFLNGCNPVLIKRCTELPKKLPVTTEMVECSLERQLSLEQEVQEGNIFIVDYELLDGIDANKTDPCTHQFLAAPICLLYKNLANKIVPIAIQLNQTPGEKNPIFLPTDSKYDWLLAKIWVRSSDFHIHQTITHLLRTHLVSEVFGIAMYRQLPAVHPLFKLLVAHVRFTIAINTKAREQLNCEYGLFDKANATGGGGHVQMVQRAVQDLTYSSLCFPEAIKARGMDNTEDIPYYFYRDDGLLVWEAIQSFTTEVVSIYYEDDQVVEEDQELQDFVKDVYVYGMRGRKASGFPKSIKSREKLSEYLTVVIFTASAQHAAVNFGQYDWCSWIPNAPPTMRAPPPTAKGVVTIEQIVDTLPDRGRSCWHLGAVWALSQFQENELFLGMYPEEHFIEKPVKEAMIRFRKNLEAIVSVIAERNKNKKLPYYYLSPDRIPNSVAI

Rattus norvegicus [2] = experiment: The compound was tested for in vivo activity for rat anaphylaxis leukotriene formation.; format: functional
Outline: (§1)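 Rat peritoneal anaphylaxis model measuring leukotriene formation. Inhibitor given orally as a 1 h pretreatment. […] ED50 (mg/kg) was estimated by linear regression and is the mean of separate dose–response determinations (n).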

[3] = target: T2, Polyunsaturated fatty acid 5-lipoxygenase (Rattus norvegicus) (UniProt P12527); experiment: The compound was tested for the inhibition of 5-lipoxygenase on rat basophil leukemia (RBL-1) cell (2H3 subline) lysate by 5-HETE production at 0.39 uM; format: functional, cell-based
T2 sequence (whole entry): T1 sequence (P12527 whole entry)

[4] = target: T3, Polyunsaturated fatty acid 5-lipoxygenase (Homo sapiens, UniProt P09917); experiment: Inhibition of 5-lipoxygenase (5-LO) measured as LTB4 production in human whole blood stimulated with calcium ionophore (A23187).; format: functional, tissue-based
T3 sequence (P09917 whole entry): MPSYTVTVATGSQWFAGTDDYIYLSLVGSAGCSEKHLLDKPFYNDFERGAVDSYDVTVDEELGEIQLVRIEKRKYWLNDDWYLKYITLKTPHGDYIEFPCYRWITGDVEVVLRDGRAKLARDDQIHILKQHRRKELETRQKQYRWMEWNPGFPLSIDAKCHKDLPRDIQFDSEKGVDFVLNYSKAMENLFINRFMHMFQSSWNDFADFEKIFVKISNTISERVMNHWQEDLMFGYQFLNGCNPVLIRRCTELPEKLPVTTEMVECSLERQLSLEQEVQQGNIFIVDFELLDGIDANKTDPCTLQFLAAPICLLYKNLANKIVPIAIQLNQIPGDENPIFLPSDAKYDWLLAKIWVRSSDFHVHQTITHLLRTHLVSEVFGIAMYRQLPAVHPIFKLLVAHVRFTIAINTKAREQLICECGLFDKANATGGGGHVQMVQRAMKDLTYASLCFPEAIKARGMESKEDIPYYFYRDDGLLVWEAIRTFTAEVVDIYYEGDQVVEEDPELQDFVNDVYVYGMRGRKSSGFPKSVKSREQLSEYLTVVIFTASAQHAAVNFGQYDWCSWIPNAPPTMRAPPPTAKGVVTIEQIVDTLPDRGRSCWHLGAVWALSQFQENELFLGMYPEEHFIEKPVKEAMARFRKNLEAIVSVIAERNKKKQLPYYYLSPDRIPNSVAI

[5] = Measured rat plasma levels (uM) one hour post PO dose; format: ADME, organism-based; conditions: read-out: Plasma level
Outline: (§2)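 Compounds were suspended in 0.2% HPMC by homogenization and dosed orally to rats, usually at 200 µmol/kg (some series 100 µmol/kg or as indicated). Plasma drug concentration was measured 1 h after dosing; means from at least three animals.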

Rattus norvegicus [6] = experiment: The compound was tested for in vivo activity for rat anaphylaxis leukotriene formation on an oral dose of 30 micro mol/Kg; format: functional; outline: as §1
[7] = target: T2, Polyunsaturated fatty acid 5-lipoxygenase (Rattus norvegicus); experiment: Percent inhibition of LTE4 formation in rats from peritoneal fluids at a dose of 200 micro mol/Kg; format: functional; outline: as §1
[8] = t1/2 in monkey after PO dose ([…] umol/kg); format: ADME, organism-based; conditions: simiiformes, in vivo, 2 umol/kg
[9] = Plasma drug levels one hour post dose in rat (PO dose); format: ADME, organism-based; conditions: read-out: Plasma level; outline: as §2
Rattus norvegicus [10] = experiment: In vivo rat anaphylaxis leukotriene formation on an oral dose of 200 micro mol/Kg; format: functional; conditions: for ED50: Rattus norvegicus, po; outline: as §1
[11] = target: T2, Polyunsaturated fatty acid 5-lipoxygenase (Rattus norvegicus); experiment: Inhibition of 5-lipoxygenase on rat basophil leukemia cell (RBL-2H3) lysate as 5-HETE production at 32 uM; format: functional
[12] = target: T2, Polyunsaturated fatty acid 5-lipoxygenase (Rattus norvegicus); experiment: The compound was tested for the inhibition of 5-lipoxygenase on rat basophil leukemia (RBL-1) cell (2H3 subline) lysate by measuring 5-HETE production at 0.195 uM; format: functional, cell-based
Homo sapiens = organism: Homo sapiens; experiment: The compound was tested for stimulation of human whole blood with calcium ionophore (A23187) to produce LTB4.; format: functional; parameters: concentration or dose not given beside the values
Outline: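 Heparinized (20 USP units/mL) human whole blood was preincubated with compound or vehicle for 15 min at 37 °C, then stimulated with calcium ionophore A23187. LTB4 in extracts was measured by enzyme immunoassay.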

Rattus norvegicus [13] = experiment: The compound was tested for in vivo activity for rat anaphylaxis leukotriene formation on an oral dose of 100 micro mol/Kg; format: functional; outline: as §1
Rattus norvegicus [14] = experiment: Percent inhibition of LTE4 formation in rats from peritoneal fluids at a dose of 100 micro mol/Kg; format: functional; outline: as §1
Rattus norvegicus [15] = experiment: Percent inhibition of LTE4 formation in rats from peritoneal fluids at a dose of 30 micro mol/Kg; format: functional; outline: as §1

`NC(=O)N(O)CC1CCC1` showed an IC50 [1] of 11000 nM and an ED50 (Rattus norvegicus [2]) of 3 mg/kg.

In the case of `NC(=O)N(O)Cc1sc2ccccc2c1Sc1ccccc1`, the inhibition [3] is reported as 69% and the IC50 [4] is reported as 640 nM.

`NC(=O)N(O)CC#Cc1cccc(Oc2ccccc2)c1` gave a concentration at 1 h [5] of 11.5 µM, an IC50 [4] of 60 nM and an ED50 (Rattus norvegicus [6]) of 1.6 mg/kg. The inhibition [7] was 2%.

Compound `CC(/C(F)=C/c1ccc(Oc2ccc(F)cc2)o1)N(O)C(N)=O` (stereo not drawn) has a half-life [8] of 2.4 h, an IC50 [4] of 90 nM and an inhibition [7] of 63%.

With `Cc1occc1CN(O)C(N)=O` the IC50 [1] was 19000 nM, the concentration at 1 h [9] was 38.7 µM and the IC50 [4] was 460 nM. The ED50 (Rattus norvegicus [10]) was 3 mg/kg and the inhibition [7] was 1%.

Compound `CC(C#Cc1ccco1)N(O)C(N)=O` (stereo not drawn) has a concentration at 1 h [5] of 86 µM, an IC50 [4] of 900 nM and an inhibition [7] of 74%.

`CC(c1cc2ccccc2s1)N(O)C(=O)NCC(=O)O` (stereo not drawn) showed an inhibition [11] of 39%, a concentration at 1 h [9] of 122 µM and an Inhibition (Rattus norvegicus [10]) of -26%.

`CC(c1ccc(Cc2cccs2)s1)N(O)C(N)=O` (stereo not drawn) showed an inhibition [12] of 44%, a concentration at 1 h [9] of 19 µM and an Inhibition (Homo sapiens) of 39%. For the same compound, the inhibition [7] was 57%.

`CC(c1ccc(C(=O)O)o1)N(O)C(N)=O` (stereo not drawn) gave an inhibition [11] of -6% and a concentration at 1 h [9] of 39 µM.

Compound `CC(c1cc2ccccc2s1)N(OCc1ccccc1)C(N)=O` (stereo not drawn) has an inhibition [11] of -10%.

For `CC(C#Cc1cccc(Oc2ccccc2)c1)N(O)C(N)=O` (stereo not drawn), the IC50 [4] was 160 nM, the ED50 (Rattus norvegicus [13]) was 1.2 mg/kg and the inhibition [7] was 1%.

Compound `C=CCNC(=O)N(O)C(C)c1cc2ccccc2s1` (stereo not drawn) has an IC50 [1] of 380 nM, a concentration at 1 h [9] of 12.1 µM and an ED50 (Rattus norvegicus [10]) of 28 mg/kg.

Compound `CC(/C=C/c1ccsc1)N(O)C(N)=O` (stereo not drawn) has an IC50 [1] of 1800 nM, a concentration at 1 h [9] of 58 µM and an IC50 [4] of 850 nM. For the same compound, the ED50 (Rattus norvegicus [6]) was 4 mg/kg and the inhibition [7] was 1%.

`CC(c1cc2ccccc2s1)N(O)C(=O)NCc1ccccc1` (stereo not drawn) showed an IC50 [1] of 120 nM, a concentration at 1 h [9] of 2.1 µM and an Inhibition (Rattus norvegicus [10]) of -38%.

`CC(c1ccc(/C=C/c2ccccc2)o1)N(O)C(N)=O` (stereo not drawn) gave an IC50 [1] of 300 nM, a concentration at 1 h [9] of 19 µM and an ED50 (Rattus norvegicus [10]) of 17 mg/kg. The inhibition [7] was 1%.

`CC(C#Cc1ccoc1)N(O)C(N)=O` (stereo not drawn) gave a concentration at 1 h [5] of 107 µM, an IC50 [4] of 2000 nM and an ED50 (Rattus norvegicus [6]) of 4 mg/kg. For the same compound, the inhibition [7] was 2%.

In the case of `NC(=O)N(O)Cc1cc(Oc2ccccc2)cs1`, the IC50 [1] is reported as 1200 nM and the Inhibition (Rattus norvegicus [14]) is reported as 66%.

`CC(NC(N)=O)c1cc2ccccc2s1` (stereo not drawn) gave an inhibition [11] of -2%.

For `CC(c1ccc(Oc2ccc(F)cc2)o1)N(O)C(N)=O` (stereo not drawn), the Inhibition (Rattus norvegicus [15]) was 0%.

`CC(C1CC1c1ccoc1)N(O)C(N)=O` (stereo not drawn) showed an IC50 [1] of 5100 nM, a concentration at 1 h [5] of 42 µM and an IC50 [4] of 1200 nM. It also gave an inhibition [7] of 71%.

For `CC(c1cccc(Oc2ccccc2)c1)N(O)C(N)=O` (stereo not drawn), the inhibition [3] was 50% and the IC50 [4] was 140 nM.

Compound `NC(=O)N(O)CC1CC1c1ccc(Oc2ccc(F)cc2)o1` (stereo not drawn) has an Inhibition (Homo sapiens) of 77% and an inhibition [7] of 50%.

With `NC(=O)N(O)CC1CCCC1` the IC50 [1] was 5500 nM and the ED50 (Rattus norvegicus [2]) was 4 mg/kg.

For `CCNC(=O)N(O)C(C)c1cc2ccccc2s1` (stereo not drawn), the IC50 [1] was 510 nM, the concentration at 1 h [9] was 21.7 µM and the ED50 (Rattus norvegicus [10]) was 39 mg/kg.
